One data set has as its system Leishmania major. Description: Antileishmanial activity against Leishmania major MRHO/IR/75/ER promastigote infected in BALB/c mouse peritoneal macrophage after 24 hrs by MTT assay. Format: functional, organism-based. The method in brief: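 L. major vaccine strain MRHO/IR/75/ER, maintained by passage in BALB/c mice, grown on blood agar at 25 °C. Log-phase promastigotes at 2 × 10⁶/mL were put in phenol red-free RPMI 1640 with 10% FCS, 2 mM glutamine, pH ~7.2 and antibiotics, with serial drug dilutions, for 24 h at 25 °C. MTT (0.5 mg/mL) was added for 4 h at 37 °C; pellets were dissolved in DMSO and read on a plate reader. IC50 was determined.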
(In general: Tetrazolium assays rely on reduction of a dye to a coloured formazan, in cell work by metabolically active cells.)

A short description of data set [1]: Cytotoxicity against BALB/c mouse peritoneal macrophage after 24 hrs by MTT assay. Format: cell-based. The following applies: peritoneal macrophage cell. Summed up:
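Mouse peritoneal macrophages were seeded at 2 × 10⁵ cells/well. After adherence, the medium was replaced with medium holding one concentration per compound. Plates were incubated 24 h at 37 °C in humidified 5% CO2. Controls got culture medium plus DMSO. Viability was read by MTT colorimetric assay.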

The source of these data is ChEMBL document CHEMBL1157026, “Novel antileishmanial chalconoids: synthesis and biological activity of 1- or 3-(6-chloro-2H-chromen-3-yl)propen-1-ones” (Eur J Med Chem, 2010).

Usually IC50 stands for the concentration needed to halve the response being measured. A lower IC50 goes with greater potency.

Compound `COc1cc(C(=O)/C=C/C2=Cc3cc(Cl)ccc3OC2)cc(OC)c1OC` yielded an IC50 in the data set with Leishmania major of 2060 nM. Also, the Activity result in data set [1] was “Non-toxic”.
For the compound `O=C(/C=C/c1ccccc1Br)C1=Cc2cc(Cl)ccc2OC1`, the IC50 in the data set with Leishmania major turned out to be 1330 nM. Further, the Activity result in data set [1] was “Non-toxic”.
The corresponding values for `Cc1ccc(/C=C/C(=O)C2=Cc3cc(Cl)ccc3OC2)cc1` are 2750 nM and “Non-toxic”.
The corresponding values for `COc1ccc(OC)c(/C=C/C(=O)C2=Cc3cc(Cl)ccc3OC2)c1` are 3000 nM and “Non-toxic”.
`COc1cccc(/C=C/C(=O)C2=Cc3cc(Cl)ccc3OC2)c1OC`: in the data set with Leishmania major, the IC50 is 2800 nM. Further, the Activity result in data set [1] was “Non-toxic”.
In the same order, the values of `O=C(/C=C/C1=Cc2cc(Cl)ccc2OC1)c1ccccc1F` are 2220 nM and “Non-toxic”.
`O=C(/C=C/C1=Cc2cc(Cl)ccc2OC1)c1ccccc1Cl` yielded an IC50 in the data set with Leishmania major of 1220 nM. The Activity entry in data set [1] is “Non-toxic”.
As for `O=C(/C=C/C1=Cc2cc(Cl)ccc2OC1)c1ccc(Cl)cc1Cl`, in the data set on Leishmania major, the IC50 is 1910 nM. Besides, the Activity result in data set [1] is reported as “Non-toxic”.
As for MEGLUMINE ANTIMONATE, the Activity in data set [1] is 40%.
